# Results published in ChEMBL document CHEMBL1132985, “Design and SAR of novel potassium channel openers targeted for urge urinary incontinence. 2. Selective and potent benzylamino cyclobutenediones” (J Med Chem, 2000).
# Columns and labels:
# Type in all cases: functional
# [1] = species on record: Rattus norvegicus; assay: In vitro inhibitory concentration that relaxed KCL induced contraction in rat detrusor strip by 50%
# [2] = tested on: Rattus norvegicus; assay: Compound was evaluated in vivo for the effective dose that cause a 50% reduction in frequency of spontaneous bladder contraction in the rat hypertrophied model after oral administration
# In short: (§1)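 Female Sprague-Dawley rats (190-210 g) given partial proximal urethral ligation (4-0 silk over 1 mm rod) under isoflurane; bladder catheter, cystometry in metabolic cages after overnight saline perfusion (2 mL/h), saline infusion 20 mL/h. Oral dosing in PEG-200 2 h after first cystometry, repeat ~1 h post-dose; % change in contraction frequency from pre-drug; ED50 from dose-response.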
# [3] = Selectivity ratio of MAP ED20/bladder ED50
# In short: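 Ratio of oral MAP ED20 in normotensive rats to oral ED50 for 50% fall in spontaneous bladder contraction frequency in rat hypertrophied unstable-bladder model.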
# [4] = tested on: Rattus norvegicus; assay: Compound was evaluated in vivo for the effective dose that cause a 20% drop in MAP normotensive rat after oral administration
# [5] = tested on: Rattus norvegicus; assay: The percent change in BP was determined after oral administration of a dose of 10 mg/kg in rat hypertrophied model
# [6] = tested on: Rattus norvegicus; assay: The percent change in the frequency of spontaneous bladder contractions after oral administration of a dose of 3 mg/kg in rat hypertrophic bladder model; in short: as §1
IC50 [1] [µM],Structure (SMILES),further results
1.1,CC(C)(C)/N=c1\c(O)c(O)\c1=N/Cc1c(Cl)cccc1Cl,–
7.5,CC(C)(C)/N=c1\c(O)c(O)\c1=N/Cc1c(F)cccc1F,–
1.2,CCC(C)(C)/N=c1\c(O)c(O)\c1=N/Cc1c(C)cc(Br)cc1C,–
1.7,CC(C)(C)/N=c1\c(O)c(O)\c1=N/Cc1ccc(Cl)cc1,–
21.3,CC(C)(CO)/N=c1\c(O)c(O)\c1=N/Cc1ccc(C#N)cc1,–
1.6,CCC(C)(C)/N=c1\c(O)c(O)\c1=N/Cc1ccc(F)c(F)c1,–
–,CCCC(=O)N(Cc1c(C)cc(Cl)cc1Cl)c1c(NC(C)(C)CC)c(=O)c1=O,ED50 [2]: 3.9 mg/kg
0.13,CCC(C)(C)/N=c1\c(O)c(O)\c1=N/Cc1ccc(C#N)cc1Cl,–
3.9,CC(C)(C)/N=c1\c(O)c(O)\c1=N/Cc1cc(F)ccc1F,–
0.31,CCC(C)(C)/N=c1\c(O)c(O)\c1=N/Cc1c(C)cc(C)cc1C,–
10.2,CC(C)C/N=c1\c(O)c(O)\c1=N/Cc1ccc(C#N)cc1,–
5.6,CCC(C)(C)/N=c1\c(O)c(O)\c1=N/Cc1ccc(SC)cc1,–
0.14,CC(C)(C)/N=c1\c(O)c(O)\c1=N/Cc1ccc(C#N)cc1Cl,ED50 [2]: 3 mg/kg
0.1,CCC(C)(C)Nc1c(NCc2c(C)cc(Cl)cc2Cl)c(=O)c1=O,ED50 [2]: 0.6 mg/kg; Ratio [3]: 166; ED20 [4]: 100 mg/kg; Change [5]: -7%; Change [6]: -82%
1.3,CC(C)(C)/N=c1\c(O)c(O)\c1=N/Cc1ccc(Cl)cc1Cl,–
14,CC(C)/N=c1\c(O)c(O)\c1=N/Cc1ccc(C#N)cc1,–
4.8,COc1ccc(C/N=c2\c(O)c(O)\c2=N/C(C)(C)C)cc1,–
3,CC(C)(C)/N=c1\c(O)c(O)\c1=N/Cc1ccncc1,–
0.29,Cc1cc(Br)cc(C)c1C/N=c1\c(O)c(O)\c1=N/C(C)(C)C,–
2.1,CC(C)(C)/N=c1\c(O)c(O)\c1=N/Cc1ccccc1F,–
2,CCc1cc(C#N)ccc1C/N=c1\c(O)c(O)\c1=N/[C@H](C)C(C)(C)C,–
3.4,CC(C)(C)/N=c1\c(O)c(O)\c1=N/Cc1ccccc1,–
0.28,CCC(C)(C)/N=c1\c(O)c(O)\c1=N/Cc1c(Cl)cccc1Cl,–
14.4,N#Cc1ccc(CNc2c(NCC(F)(F)C(F)(F)F)c(=O)c2=O)cc1,–
> 30,CC(C)(C)/N=c1\c(O)c(O)\c1=N/CCc1ccc(C#N)cc1,–

IC50 [1] [µM],Structure (SMILES),further results
0.27,CC(C)(C)/N=c1\c(O)c(O)\c1=N/Cc1ccc(C#N)cc1,ED50 [2]: 3 mg/kg; Change [6]: -52%
–,C[C@](O)(C(=O)Nc1ccc(C(=O)c2ccccc2)cc1)C(F)(F)F [ZD-6169],ED50 [2]: 2.4 mg/kg; Ratio [3]: 2.9
1.1,CCC(C)(C)/N=c1\c(O)c(O)\c1=N/Cc1ccc(C#N)cc1,–
0.21,CCC(C)(C)/N=c1\c(O)c(O)\c1=N/Cc1ccc(Cl)cc1Cl,–
21.9,CCC/N=c1\c(O)c(O)\c1=N/Cc1ccc(C#N)cc1,–
6.5,CC(/N=c1\c(O)c(O)\c1=N/[C@H](C)C(C)(C)C)c1ccc(C#N)cc1 (stereo partly drawn),–
> 30,CN(C)c1c(NCc2ccc(C#N)cc2)c(=O)c1=O,–
0.83,CCC(C)(C)/N=c1\c(O)c(O)\c1=N/Cc1c(C)cccc1C,–
> 30,N#Cc1ccc(CNc2c(NCc3ccc(C#N)cc3)c(=O)c2=O)cc1,–
0.87,CCC(C)(C)/N=c1\c(O)c(O)\c1=N/Cc1ccc(F)c(Cl)c1,–
4.4,CCC(C)(C)/N=c1\c(O)c(O)\c1=N/Cc1c(C)cccc1Cl,–
0.27,CCc1cc(Br)ccc1C/N=c1\c(O)c(O)\c1=N/C(C)(C)C,–
0.63,Cc1ccc(C/N=c2\c(O)c(O)\c2=N/C(C)(C)C)c(C)c1,–
12.2,CCCC(=O)N(Cc1ccc(C#N)cc1)c1c(NC(C)C(C)(C)C)c(=O)c1=O (stereo not drawn),ED50 [2]: 8 mg/kg
18.3,CN(c1c(NCc2ccc(C#N)cc2)c(=O)c1=O)C(C)(C)C,–
11.5,CC(/N=c1/c(NC(=O)c2ccc(C#N)cc2)c(O)c1=O)C(C)(C)C (stereo not drawn),–
0.34,CC(/N=c1\c(O)c(O)\c1=N/Cc1ccc(Cl)cc1Cl)C(C)(C)C (stereo not drawn),–
11.5,CC(C)(C)/N=c1\c(O)c(O)\c1=N/Cc1ccccn1,–
0.53,CCC(C)(C)/N=c1\c(O)c(O)\c1=N/Cc1ccc(C)cc1C,–
> 30,N#Cc1ccc(CNc2c(N)c(=O)c2=O)cc1,–
1.4,CC(C)(C)/N=c1\c(O)c(O)\c1=N/Cc1ccc(F)cc1Cl,–
> 30,CCC(C)(C)/N=c1\c(O)c(O)\c1=N/Cc1cc(C)cc(C)c1,–
2.4,CC(C)(C)/N=c1\c(O)c(O)\c1=N/Cc1cccc(F)c1,–
0.2,CCC(C)(C)/N=c1\c(O)c(O)\c1=N/Cc1c(C)cc(C)cc1Cl,–
0.27,C[C@@H](/N=c1\c(O)c(O)\c1=N/Cc1ccc(C#N)cc1)C(C)(C)C,Change [5]: 7%; Change [6]: -69%

IC50 [1] [µM],Structure (SMILES),further results
0.22,CCC(C)(C)/N=c1\c(O)c(O)\c1=N/Cc1ccc(F)cc1F,–
9.4,N#Cc1ccc(CNc2c(NC3CCCC3)c(=O)c2=O)cc1,–
0.11,CCc1cc(C#N)ccc1C/N=c1\c(O)c(O)\c1=N/C(C)(C)CC,–
2.6,CC(C)(C)/N=c1\c(O)c(O)\c1=N/Cc1cccnc1,–
0.16,CCC(C)(C)/N=c1\c(O)c(O)\c1=N/Cc1c(C)cc(C#N)cc1Cl,–
0.75,CCC(C)(C)/N=c1\c(O)c(O)\c1=N/Cc1cc(F)cc(F)c1,–
1.5,CC(C)(C)/N=c1\c(O)c(O)\c1=N/Cc1ccc(F)cc1,–
4,CC[C@@H](C)/N=c1\c(O)c(O)\c1=N/Cc1ccc(C#N)cc1,–
2.2,CC[C@H](C)/N=c1\c(O)c(O)\c1=N/Cc1ccc(C#N)cc1,–
> 30,CCC(C)(C)/N=c1\c(O)c(O)\c1=N/Cc1ccc(C)c(C)c1,–
1.5,CCC(C)(C)/N=c1\c(O)c(O)\c1=N/Cc1ccc(F)cc1Cl,–
1.3,CCC(CC)/N=c1\c(O)c(O)\c1=N/Cc1ccc(C#N)cc1,–
> 30,CCCC/N=c1\c(O)c(O)\c1=N/Cc1ccc(C#N)cc1,–
6.1,CCc1cc(C/N=c2\c(O)c(O)\c2=N/C(C)(C)C)ccc1C#N,–
> 30,CC(/N=c1\c(O)c(O)\c1=N/CCc1ccc(C#N)cc1)C(C)(C)C (stereo not drawn),–
0.24,CCc1cc(C#N)ccc1C/N=c1\c(O)c(O)\c1=N/C(C)(C)C,–
0.22,Cc1cc(Cl)cc(Cl)c1C/N=c1\c(O)c(O)\c1=N/C(C)(C)C,–
–,CCc1cc(C#N)ccc1Nc1c(N[C@H](C)C(C)(C)C)c(=O)c1=O,ED50 [2]: 0.13 mg/kg; Ratio [3]: 17.7; ED20 [4]: 2.3 mg/kg
–,CC1(C)Oc2ccc(OC(F)(F)F)cc2[C@@H](N2Cc3ccccc3C2=O)[C@@H]1O [CELIKALIM],ED50 [2]: 0.3 mg/kg; Ratio [3]: 0.7; ED20 [4]: 0.2 mg/kg
0.18,CC(/N=c1\c(O)c(O)\c1=N/Cc1ccc(C#N)cc1Cl)C(C)(C)C (stereo not drawn),–
0.36,CCC(C)(C)/N=c1\c(O)c(O)\c1=N/Cc1ccc(F)cc1,–
9.8,Cc1cc(Cl)cc(Cl)c1C/N=c1\c(O)c(O)\c1=N/C(C)C(C)(C)C (stereo not drawn),–
2.1,CC(C)(C)/N=c1\c(O)c(O)\c1=N/Cc1ccc(F)cc1F,–
> 30,C/N=c1\c(O)c(O)\c1=N/Cc1ccc(C#N)cc1,–
1.9,Cc1cc(C#N)cc(Cl)c1C/N=c1\c(O)c(O)\c1=N/C(C)C(C)(C)C (stereo not drawn),–

Structure (SMILES),IC50 [1] [µM],further results
CC(C)(C)/N=c1\c(O)c(O)\c1=N/Cc1ccc(C#N)c(Cl)c1,1.1,–
CCC(C)(C)/N=c1\c(O)c(O)\c1=N/Cc1ccc(C#N)c(Cl)c1,0.26,–
